Assay results: ChEMBL document CHEMBL1146983, “The design and synthesis of human branched-chain amino acid aminotransferase inhibitors for treatment of neurodegenerative diseases” (Bioorg Med Chem Lett, 2006)
pIC50: −log10 of the molar value.

Target: T1, Branched-chain-amino-acid aminotransferase, cytosolic (Homo sapiens, UniProt P54687)
T1 sequence (P54687 whole entry): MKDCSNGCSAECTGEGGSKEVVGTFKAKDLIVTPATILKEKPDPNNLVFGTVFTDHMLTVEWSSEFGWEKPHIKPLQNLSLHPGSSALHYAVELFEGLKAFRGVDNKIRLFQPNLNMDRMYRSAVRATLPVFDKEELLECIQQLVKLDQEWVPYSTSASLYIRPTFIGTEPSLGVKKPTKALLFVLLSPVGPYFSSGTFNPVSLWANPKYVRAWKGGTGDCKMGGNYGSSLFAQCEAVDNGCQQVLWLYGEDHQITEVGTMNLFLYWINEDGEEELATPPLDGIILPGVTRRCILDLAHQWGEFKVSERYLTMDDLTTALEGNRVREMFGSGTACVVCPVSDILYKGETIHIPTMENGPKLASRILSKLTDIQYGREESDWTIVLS
Test: Inhibition of human BCATc
Summary of the method: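 Recombinant hBCATc (E. coli-expressed, purified; 50-100 nM) coupled to saturating purified bovine liver GDH. Mix: 25 mM NaPi pH 7.8, 0.75 mM L-leucine, 0.5 mM α-ketoglutarate, 10 μM pyridoxal phosphate, 1 mM NAD+, 4 mM ADP, 2 mM DTT, 12.5 mM EDTA, 1% DMSO final. 37 °C; A340 read over 20 min. IC50 from 8 to 10 point curves.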

SMILES | pIC50
O=C(NNS(=O)(=O)c1ccccc1)c1cc2ccccc2o1 | 4.74
O=C(NNS(=O)(=O)c1cccc(Cl)c1)c1cccc2c1oc1ccccc12 | < 4.46
Cc1ccccc1S(=O)(=O)NNC(=O)c1ccc2oc3ccccc3c2c1 | 5.49
O=C(NNS(=O)(=O)c1ccccc1)c1ccc2oc3ccccc3c2c1 | 5.63
O=C(NNS(=O)(=O)c1ccccc1)c1cc2cc(Cl)ccc2o1 | 5.38
O=C(NNS(=O)(=O)c1ccccc1)c1cc2cc(Br)ccc2[nH]1 | 4.82
Cc1ccccc1S(=O)(=O)NNC(=O)c1cc2cc(Cl)ccc2[nH]1 | 5.94
O=C(NNS(=O)(=O)c1ccccc1)c1cc2ccccc2[nH]1 | 4.44
O=C(NNS(=O)(=O)c1ccccc1)c1cc2cc(Br)ccc2o1 | 5.60
COc1ccc2[nH]c(C(=O)NNS(=O)(=O)c3ccccc3)cc2c1 | 4.25
O=C(NNS(=O)(=O)c1ccccc1)c1cnc2ccccc2c1 | 4.48
Cc1cccc(S(=O)(=O)NNC(=O)c2cc3cc(Cl)ccc3o2)c1 | 5.92
O=C(NNS(=O)(=O)c1ccccc1Cl)c1cc2cc(Cl)ccc2o1 | 5.24
O=C(NNS(=O)(=O)c1ccccc1)c1ccc2ncccc2c1 | 4.88
Cc1cccc(S(=O)(=O)NNC(=O)c2cccc3c2oc2ccccc23)c1 | 5.55
